# RPL19A TOR yeast – RPL19A-GFP expression modulators in yeast, primary screen, cell-based, S. cerevisiae, multiplex flow cytometry, MLPCN; AID 2025, 2009; 330,000 compounds, 0.3% hits; S. cerevisiae RPL19A-GFP strain, 3 h; stronger effect = lower value; percent response vs DMSO, % at 10 µM;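 active = percent response vs DMSO below 50%; inconclusive = fewer than 70 events counted for the yeast strain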;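 note: median channel GFP fluorescence of the barcoded RPL19A-GFP strain; lower means less RPL19A-GFP as with rapamycin TOR inhibition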
# CIT2-GFP yeast – modulators of CIT2-GFP expression in yeast, primary screen, S. cerevisiae, GFP fusion, multiplex flow cytometry, MLPCN library | S. cerevisiae CIT2-GFP strain, 3 h; 100 means same as DMSO wells | GFP response vs DMSO, % at 10 µM | 320,000 compounds, 0.065% hits | AID 2029, 2009;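 active = GFP response relative to DMSO above a set limit, near the screen mean plus 3 SD, cut at about 150% in these data; inconclusive = Fewer than 70 cells measured for a yeast strain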;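 note: ratio of well median GFP fluorescence to mean of DMSO wells on the plate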
# AGP1 TOR yeast – modulators of AGP1-GFP expression in yeast TOR pathway, primary screen, cell-based, multiplex flow cytometry, S. cerevisiae, MLPCN library; 3 h; GFP as percent of DMSO wells; GFP response vs DMSO, % at 10 µM; 320,000 compounds, 0.02% hits;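 active = GFP response relative to DMSO above a set limit, near screen average plus 3 SD, cut at about 150% in these data; inconclusive = fewer than 70 cells counted for the yeast strain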;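 note: median GFP channel fluorescence of the gated AGP1 strain per well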
# LAP4 TOR yeast – modulators of LAP4-GFP expression in yeast, primary screen, S. cerevisiae, multiplex flow cytometry, MLPCN library | 3 h; median GFP as percent of DMSO wells | 320,000 compounds, 0.34% hits | GFP response vs DMSO, % at 10 µM | AID 2023, 2009;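 active = GFP response vs DMSO above a set limit, about the screen mean plus 3 SD, cut at about 150% in these data; inconclusive = under 70 cell events counted for the yeast strain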
# MEP2 TOR yeast – modulators of MEP2-GFP levels in yeast, primary screen, S. cerevisiae, multiplex flow cytometry, MLPCN library | S. cerevisiae MEP2-GFP strain, 3 h; 100% = DMSO control level | GFP response vs DMSO, % at 10 µM | 330,000 compounds, 0.51% hits;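 active = GFP response versus DMSO above a set limit, roughly screen mean plus 3 SD, cut at about 180% in these data; inconclusive = fewer than 70 cells counted for a yeast strain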;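 note: median GFP fluorescence of the barcode-gated MEP2-GFP cells per well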
# T cell modulator – modulators of CD8 T cell-vesicle binding, primary screen, mouse 2C CD8+ T cells, flow cytometry | 2C CD8+ T cell-vesicle binding; stronger effect = lower value | response (vesicle binding), % at 7 µM | 330,000 compounds, 0.068% hits | AID 2052, 2009;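 active = response, share of CD8 T cells binding vesicles, and their 90th percentile fluorescence all below set limits, cut at about 80% in these data, passing the limit was not always enough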;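 note: values below 100% mean blocked vesicle binding to the CD8+ T cells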
#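 Assay system: 2C TCR transgenic mouse naive CD8+ T cells, MACS-purified | Read-out: CD8+ gate FL2 mean fluorescence as % of same-row positive control | Signal: High-throughput flow cytometry with anti-B7-1 and anti-CD8 staining | Timing: Binding step 1.5 h, 37 °C, antibody labelling 20 min, ice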
# LAP4 cherry2 – LAP4-GFP expression modulators in yeast, confirmation, cell-based, second cherry pick, flow cytometry; 590 compounds, 20% hits; shares compounds with LAP4 TOR yeast; S. cerevisiae LAP4-GFP strain, 3 h; AID 2621, 2010; GFP response vs DMSO, % at 10 µM;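 active = GFP signal as percent of the solvent control above about 150%, meaning raised reporter expression, limit read from the data; inconclusive = fewer than 70 cells counted in the well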
# MEP2-GFP pick2 – modulators of MEP2-GFP levels in yeast, confirmation, S. cerevisiae, flow cytometry GFP, second cherry picks. shares compounds with LAP4 TOR yeast. S. cerevisiae MEP2-GFP strain, 3 h. GFP response vs DMSO, % at 10 µM. 590 compounds, 10% hits. AID 2622, 2010;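 active = GFP signal above 150% of the solvent control wells, that is a rise of more than half; inconclusive = fewer than 70 yeast cells counted in the well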;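 note: median channel GFP fluorescence of all gated yeast cells per well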
# RPL19A GFP CP2 – RPL19A-GFP modulators in TOR pathway yeast, confirmation, cell-based, S. cerevisiae, flow cytometry, second cherry pick | shares compounds with LAP4 TOR yeast | S. cerevisiae RPL19A-GFP strain, 3 h; stronger effect = lower value; 100% means same as DMSO wells | GFP response vs DMSO, % at 10 µM | 590 compounds, 3% hits | AID 2623, 2010;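 active = under 65% GFP response relative to DMSO; inconclusive = yeast strain with under 70 measured events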;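 note: median GFP channel fluorescence per well over the all cells gate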
# CIT2 GFP CP2 – modulators of CIT2-GFP expression in yeast, confirmation, flow cytometry, second cherry pick, single plex. shares compounds with LAP4 TOR yeast. S. cerevisiae CIT2-GFP strain, 3 h; DMSO control wells read 100%. 590 compounds, 8% hits. GFP response vs DMSO, % at 10 µM;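 active = GFP response vs DMSO above about 150%, limit read from the data; inconclusive = fewer than 70 events counted for a yeast strain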;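 note: median green fluorescence per well over all gated yeast cells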
# AGP1 GFP CP2 – AGP1-GFP expression modulators, hit retest, confirmation, cell-based, flow cytometry, S. cerevisiae, cherry pick set 2 | 590 tested, under 10 active | S. cerevisiae AGP1-GFP strain, 3 h | shares compounds with LAP4 TOR yeast | AID 2643, 2010 | percent response vs DMSO, % at 10 µM;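 active = over 150 percent of DMSO response; inconclusive = yeast strain measured with under 70 events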;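 note: median GFP channel fluorescence over all cells without mother daughter split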
# Yeast autofluor – compound autofluorescence in yeast s288c, dose response, artefact control for yeast TOR pathway GFP screen, s288c strain; 610 tested, under 10 active; AID 2757, 2010; fluorescence change (kMESF span) at 33 µM; shares compounds with LAP4 TOR yeast; S. cerevisiae s288c, 520 nm autofluorescence, flow cytometry, 3 h; stronger effect = higher value; zero means same as solvent-only cells;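 active = fluorescence span over the dose series, or activity score, above about 33, limit read from the data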
# s288c autofl DR – autofluorescence of compounds in yeast s288c, dose response, artefact control for yeast TOR pathway GFP screen, primary hits, KU SAR, s288c parental. shares compounds with LAP4 TOR yeast. S. cerevisiae s288c parental, compound autofluorescence, flow cytometry, 3 h. fluorescence change (span) at 33 µM. 110 tested, under 10 active;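 active = fluorescence change span, or the activity score built from it, above 25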
# TORC1 bypass gr – wild-type yeast growth inhibition sparing TORC1 bypass cells, mechanism study for yeast TOR pathway GFP screen, BY4741 wild type, TORC1 bypass strain; growth rating (0-3) at 30 µM; 120 tested, under 10 active; shares compounds with LAP4 TOR yeast; S. cerevisiae BY4741 spot growth rating, 48-72 h; stronger effect = lower value;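 active = growth rating at most 1 for wild type yeast while the TORC1 bypass strain still grows fully, rated 3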
# Hits are given with their value; – = inactive; ? = inconclusive; · = not tested or not shown; [ ] = dose if it differs, or a comment. In the library only some 0.96% were active in any assay of this set; here they are far more common.
SMILES,RPL19A TOR yeast,CIT2-GFP yeast,AGP1 TOR yeast,LAP4 TOR yeast,MEP2 TOR yeast,T cell modulator,LAP4 cherry2,MEP2-GFP pick2,RPL19A GFP CP2,CIT2 GFP CP2,AGP1 GFP CP2,Yeast autofluor,others
COC(=O)C1=C(c2ccc(Cl)c(C(F)(F)F)c2)C[C@@H]2CC[C@H]1N2C(=O)NCCCOC(C)C,–,–,–,–,–,–,·,·,·,·,·,·,
COc1ccc(-n2c(/C=C/c3ccc(O)c(OC)c3)nc3ccccc3c2=O)cc1,–,–,–,–,–,–,·,·,·,·,·,·,
CCC(=NCCCN(C)C)c1c(O)n(-c2ccc(OC)cc2)c(=O)[nH]c1=O,–,–,–,155.9,–,–,–,–,–,–,–,·,
COc1cc(C)cc2oc(=O)c(CC(=O)N3C[C@H]4C[C@@H](C3)c3cccc(=O)n3C4)c(C)c12,–,–,–,–,–,–,·,·,·,·,·,·,
CN(C)C(=O)Oc1ccnc2cc(Cl)ccc12,–,–,–,–,–,–,–,–,–,–,–,–,
C[C@]12CCC3C(CC[C@H]4C[C@@H](O)CC[C@]34C)C1CC[C@@]2(O)C(F)(F)F (some centres not stated),–,–,–,–,–,–,·,·,·,·,·,·,
O=C1NC(=S)N(c2ccccc2)C(=O)/C1=C/c1ccco1,–,–,–,157.3,–,–,·,·,·,·,·,·,
COC(=O)C1=C(c2ccc(OC)c(OC)c2)C[C@@H]2CC[C@H]1N2C(=O)NC(C)C,–,–,–,–,–,–,·,·,·,·,·,·,
CN(C)C(=O)Oc1ccc(Cl)c2cccnc12,–,–,·,–,–,–,·,·,·,·,·,·,
O=C(c1ccc2c(c1)OCO2)C1CCCN(CC2CCCCC2)C1 (configuration not stated),–,–,–,–,–,–,·,·,·,·,·,·,
C[C@@H]1C[C@@H]([C@H](O)CC2CC(=O)NC(=O)C2)C(=O)[C@@H](C)C1,49.0,–,–,–,–,–,–,157.2,–,–,–,–,s288c autofl DR=–;TORC1 bypass gr=–
COc1cc(/C=C/[N+](=O)[O-])ccc1O,–,–,–,244.5,–,–,191.3,–,–,–,–,–,
O=C1NC(=O)N(CCc2ccc(F)cc2)C(=O)/C1=C/c1cccs1,–,–,–,171.8,–,–,·,·,·,·,·,–,
CCC(=NC1CC1)c1c(O)n(-c2ccc(OC)cc2)c(=O)[nH]c1=O,–,–,–,–,–,–,·,·,·,·,·,·,
CCCCCn1c(=O)c(C(=O)Nc2nc3ccccc3[nH]2)c(O)c2ccccc21,–,–,–,–,–,–,–,–,–,–,–,–,
CCN1C[C@]2(CO)CC[C@H](OC)[C@@]34C5C[C@H]6[C@H](OC)C5[C@](O)(C[C@H]6OC)[C@@](O)(C(OC)C23)[C@@H]14 (some centres not stated),–,–,–,–,–,–,·,·,·,·,·,·,
O=C1NC(=O)N(CCC2=CCCCC2)C(=O)/C1=C\c1cccs1,–,–,–,–,–,–,·,·,·,·,·,·,
CCOc1cccc(N2C(=O)/C(=C/c3ccco3)C(=O)NC2=S)c1,–,–,–,–,–,–,·,·,·,·,·,·,
O=C1NC(=O)N(Cc2ccco2)C(=O)/C1=C/c1ccc(-c2cccc([N+](=O)[O-])c2)o1,–,–,–,169.3,–,–,·,·,·,·,·,–,
COc1cc(/C=C/C(=O)c2c(O)n(CCc3ccccc3)c(=O)[nH]c2=O)ccc1O,–,–,–,–,585.0,–,·,·,·,·,·,·,
C[N+]1(CC2COC(c3ccco3)O2)CCCCC1 (configuration not stated),–,?,–,–,249.1[may fluoresce violet],–,·,·,·,·,·,·,
O=C1NC(=O)N(CCc2ccc(F)cc2)C(=O)/C1=C/c1ccco1,–,–,–,181.6,–,–,·,·,·,·,·,·,
C=CCN1C(=O)/C(=C/c2cccs2)C(=O)NC1=S,–,–,–,204.2,–,–,–,–,–,–,–,–,
CCCCC(CC)COCCCN=Cc1c(O)[nH]c(=S)[nH]c1=O (configuration not stated),–,–,–,–,–,–,·,·,·,·,·,·,
O=C(NC1CCCCC1)Oc1cc2oc(=O)sc2cc1Cl,–,–,–,–,–,–,·,·,·,·,·,·,
O=C(O)c1cc[c]([Hg][Cl])cc1,–,–,–,255.0,–,–,190.4,193.0,–,–,–,–,
CCN(CC)CCC(=O)O[C@H]1CC[C@]2(C)C3CC[C@@]4(C)C(CC[C@]4(C)O)C3CC[C@H]2C1 (some centres not stated),–,–,–,176.9,–,–,–,–,–,–,–,·,
